Measurements: ChEMBL document CHEMBL4304781, “Development of Highly Selective Pyrimidine-Based Aldosterone Synthase (CYP11B2) Inhibitors” (ACS Med Chem Lett, 2019)
Values after ≈ are worked out from the molar mass of the structure shown.

Legend:
[1] = molecular target: T1, Cytochrome P450 11B2, mitochondrial (Homo sapiens, UniProt P19099); experiment: Inhibition of human recombinant CYP11B2 using deoxycorticosterone as substrate incubated for 90 mins by cell-based HPLC analysis
T1 sequence (P19099 whole entry): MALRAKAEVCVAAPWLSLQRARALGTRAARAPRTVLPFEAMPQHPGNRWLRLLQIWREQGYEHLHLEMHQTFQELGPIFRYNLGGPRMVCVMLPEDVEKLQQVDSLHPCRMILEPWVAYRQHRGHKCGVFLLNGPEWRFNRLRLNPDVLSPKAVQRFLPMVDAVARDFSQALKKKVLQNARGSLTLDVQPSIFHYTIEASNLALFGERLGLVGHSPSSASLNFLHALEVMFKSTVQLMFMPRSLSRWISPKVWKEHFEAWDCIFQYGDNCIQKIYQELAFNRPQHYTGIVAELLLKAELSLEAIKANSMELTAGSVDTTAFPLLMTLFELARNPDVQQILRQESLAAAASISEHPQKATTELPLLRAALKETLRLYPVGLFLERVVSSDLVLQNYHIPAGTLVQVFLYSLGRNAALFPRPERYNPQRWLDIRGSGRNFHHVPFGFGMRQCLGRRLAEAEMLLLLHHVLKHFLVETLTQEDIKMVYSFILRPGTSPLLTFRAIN
In short: (§1)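 Recombinant human CYP11B2 or CYP11B1. Substrate and product steroids both monitored by HPLC-MS. Selectivity taken as CYP11B1 IC50 / CYP11B2 IC50.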

[2] = molecular target: T2, Cytochrome P450 11B1, mitochondrial (Homo sapiens, UniProt P15538); experiment: Inhibition of human recombinant CYP11B1 using deoxycortisol as substrate incubated for 60 mins by cell-based HPLC analysis; format: ADME; in short: as §1
T2 sequence (P15538 whole entry): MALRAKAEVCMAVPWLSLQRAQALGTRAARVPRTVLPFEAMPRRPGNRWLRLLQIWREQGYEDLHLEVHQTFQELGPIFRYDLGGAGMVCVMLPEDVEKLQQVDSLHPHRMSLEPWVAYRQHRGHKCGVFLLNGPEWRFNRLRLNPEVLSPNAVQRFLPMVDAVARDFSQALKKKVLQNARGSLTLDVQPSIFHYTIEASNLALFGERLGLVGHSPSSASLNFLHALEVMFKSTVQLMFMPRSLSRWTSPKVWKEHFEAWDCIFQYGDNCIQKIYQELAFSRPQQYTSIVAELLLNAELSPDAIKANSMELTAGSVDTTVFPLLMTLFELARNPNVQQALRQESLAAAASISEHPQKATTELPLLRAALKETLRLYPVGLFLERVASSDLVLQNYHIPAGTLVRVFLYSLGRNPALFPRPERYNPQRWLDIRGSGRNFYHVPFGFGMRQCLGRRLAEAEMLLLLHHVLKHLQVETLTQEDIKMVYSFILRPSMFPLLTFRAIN

Homo sapiens = species on record: Homo sapiens; experiment: Selectivity index, ratio of IC50 for human recombinant CYP11B1 to IC50 for human recombinant CYP11B2; in short: as §1
[3] = Stability in cynomolgus monkey liver microsomes assessed as parent compound remaining at 1 uM measured after 65 mins by LC/MS-MS analysis; format: ADME, Macaca fascicularis, Microsome; settings: read-out: Stability
In short: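 Parent compound percentage remaining after 65 min incubation with cynomolgus monkey liver microsomes.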

[4] = Cmax in cynomolgus monkey at 1 mg/kg, po measured after 24 or 72 hrs; format: ADME, organism-based, Macaca fascicularis; set-up: dose 1 mg/kg, route oral; settings: in vivo
In short: (§2)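 Male cynomolgus monkeys dosed orally at 1 mg/kg in 0.5% CMC, 0.1% Tween-80, 1% DMSO. Plasma drug concentrations followed out to 24 or 72 h. Cmax, Tmax, AUC0-24 and t1/2 derived from plasma levels.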

[5] = Tmax in cynomolgus monkey at 1 mg/kg, po measured after 24 or 72 hrs; format: ADME, organism-based, Macaca fascicularis; settings: in vivo; in short: as §2
[6] = AUC (0 to 24 hrs) in cynomolgus monkey at 1 mg/kg, po measured after 24 or 72 hrs; format: ADME, organism-based, Macaca fascicularis; set-up: time < 24 hr, dose 1 mg/kg, route oral; settings: in vivo; in short: as §2
[7] = Half life in cynomolgus monkey at 1 mg/kg, po measured after 24 or 72 hrs; format: ADME, organism-based, Macaca fascicularis; settings: in vivo; in short: as §2
[8] = Thermodynamic solubility in phosphate free buffer pH 7.4 incubated for 24 hrs by HPLC/LCMS-MS based shake flask method; format: physicochemical; settings: read-out: Therm_solubility

| IC50 [1] [nM] | IC50 [2] [nM] | Ratio IC50 (Homo sapiens) | remaining at 65 min, 1 µM [3] [%] | Cmax [4] [nM] | Tmax [5] [h] | AUC(0-t) at 24 h [6] [µM·h] | half-life [7] [h] | solubility thermodynamic at 24 h [8] [µM] | Compound |
| --- | --- | --- | --- | --- | --- | --- | --- | --- | --- |
| 9 | 2030 | 226 | 84 | 1000 | 2 | 8.3 | 5.4 |  | N#Cc1ccc2nc(-c3cncnc3C(F)F)n(C3CC3)c2c1 |
| 16 | 4170 | 261 | 62 |  |  |  |  |  | N#Cc1ccc2nc(-c3cncnc3C(F)(F)F)n(C3CC3)c2c1 |
| 13 | 4990 | 383 | 85 |  |  |  |  |  | N#Cc1ncncc1-c1nc2cc(F)c(F)cc2n1C1CC1 |
| 29 | 3930 | 135 | 101 | 2880 | 2 | 32.2 | 7.5 |  | N#Cc1ccc2nc(-c3cncnc3C(F)F)n(C3CC3)c2n1 |
| 24 | 4810 | 200 | 87 | 1680 | 0.5 | 10.1 | 5.3 | 153 (≈ 50.5 µg/mL) | N#Cc1ccc2nc(-c3cncnc3C(F)(F)F)n(C3CC3)c2n1 |

The next lines start with the compound.

| Compound | IC50 [1] [nM] | IC50 [2] [nM] | Ratio IC50 (Homo sapiens) | remaining at 65 min, 1 µM [3] [%] | Cmax [4] [nM] | Tmax [5] [h] | AUC(0-t) at 24 h [6] [µM·h] | half-life [7] [h] | solubility thermodynamic at 24 h [8] [µM] |
| --- | --- | --- | --- | --- | --- | --- | --- | --- | --- |
| Fc1ccc2nc(-c3cn[nH]c3)n(C3CC3)c2c1 | 782 | 1670 | 2 |  |  |  |  |  |  |
| CC(C)c1ncncc1-c1nc2cc(F)c(F)cc2n1C1CC1 | 5 | 1910 | 381 | 80 |  |  |  |  |  |
| Fc1ccc2nc(-c3cncnc3)n(C3CC3)c2c1 |  |  | 136 |  |  |  |  |  |  |
| Fc1ccc2nc(-c3cnco3)n(C3CC3)c2c1 | > 10000 | > 10000 |  |  |  |  |  |  |  |
| Fc1cc2nc(-c3cncnc3NCCC(F)(F)F)n(C3CC3)c2cc1F | 3 | 378 | 126 | 55 |  |  |  |  |  |
| Fc1cc2nc(-c3cncnc3)n(C3CC3)c2cc1F | 22 | 2270 | 103 | 98 |  |  |  |  |  |
